Measured values: publication PMC8637822 (RSC Chemical Biology, 2021)
Where a SMILES comes first, the peptide text is derived from it. Bridges are numbered along the chain shown (N, C = ends). [ ]: non-standard residue; d: D form. Bip = N[C@@H](Cc1ccc(-c2ccccc2)cc1)C(=O)O; NMeS = CN[C@@H](CO)C(=O)O

Key:
[1] = tested on: SW-480 cells; assay: WST-1 cell proliferation assay in SW-480 cells; assay type: cell-based; conditions: p53-mutant SW-480 cells, 24 hours
Summary of the method: (§1)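 Cells were exposed for 24 h to varying concentrations of the synthesized macrocyclic peptide MDM2 inhibitors, and proliferation was read out by the WST-1 assay. The same test was run in MDM2-dependent SJSA-1 cells and in p53-mutant SW-480 cells, the latter as a control line. A small-molecule MDM2 inhibitor served as the positive control.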

[2] = target: MDM2 (Homo sapiens, UniProt Q00987); assay: TR-FRET competition; assay type: binding
MDM2, sequence (Q00987 2-188): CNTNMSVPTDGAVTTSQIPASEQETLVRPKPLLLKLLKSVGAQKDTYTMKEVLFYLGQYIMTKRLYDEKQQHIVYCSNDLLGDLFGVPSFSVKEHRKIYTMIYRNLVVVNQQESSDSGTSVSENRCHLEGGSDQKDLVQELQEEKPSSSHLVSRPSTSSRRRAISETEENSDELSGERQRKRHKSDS

[3] = tested on: nuclear MDM2 in SJSA-1 cells; assay: MDM2 immunofluorescence; assay type: cell-based; conditions: 4 hours
[4] = target: T1, MDM4 (Homo sapiens, UniProt O15151); assay: TR-FRET competition; assay type: binding; conditions: His(96) of MDM2 replaced by proline in MDM4
T1 sequence (O15151 2-185): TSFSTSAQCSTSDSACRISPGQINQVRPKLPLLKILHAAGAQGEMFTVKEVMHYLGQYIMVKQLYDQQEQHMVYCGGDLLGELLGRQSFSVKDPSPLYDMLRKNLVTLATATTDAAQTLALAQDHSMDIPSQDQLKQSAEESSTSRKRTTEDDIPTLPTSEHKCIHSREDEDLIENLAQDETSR

[5] = tested on: SJSA-1 cells; assay: SJSA-1 cellular assay; assay type: cell-based; conditions: tested up to 30 μM
[6] = tested on: SJSA-1 cells; assay: WST-1 cell proliferation assay in SJSA-1 cells; assay type: cell-based; conditions: Homo sapiens, SJSA-1, 24 h, read-out: GI50 growth inhibition
Summary of the method: as §1

Q: Which growth inhibitory effect [1] does the source give for `CC(=O)N[C@@H](CSSC[C@H](N)C(=O)NCCOCCOCC(=O)NCCOCCOCC(=O)N[C@H]1CCCCNC(=O)CC[C@@H](C(N)=O)NC(=O)[C@H](CCCNC(=N)N)NC(=O)[C@@H](CCCNC(=N)N)NC(=O)[C@H](CCCNC(=N)N)NC(=O)[C@@H](CCCNC(=N)N)NC(=O)[C@H](CCCNC(=N)N)NC(=O)[C@@H](CCCNC(=N)N)NC(=O)[C@H](CCCNC(=N)N)NC(=O)[C@@H](CCCNC(=N)N)NC(=O)[C@H](CCCNC(=N)N)NC(=O)[C@@H](CCCNC(=N)N)NC1=O)C(=O)NCCCC[C@H](NC(=O)CNC(=O)[C@@H]1CSCC(=O)N[C@@H](Cc2ccccc2)C(=O)N[C@@H](CO)C(=O)N[C@@H](CC(=O)O)C(=O)N(C)[C@@H](CO)C(=O)N[C@@H](CO)C(=O)N[C@@H](CO)C(=O)N[C@@H](C(C)C)C(=O)N2CCC[C@H]2C(=O)N[C@@H](CC(N)=O)C(=O)N[C@@H](Cc2ccc(-c3ccccc3)cc2)C(=O)N[C@@H](Cc2ccc(-c3ccccc3)cc2)C(=O)N[C@@H](CCCNC(=N)N)C(=O)N[C@@H](CC(N)=O)C(=O)N1)C(N)=O` [CMR19-cR10] here?
A: no growth inhibition

Q: With `CC(C)[C@@H]1NC(=O)[C@H](CO)NC(=O)[C@H](CO)NC(=O)[C@H](CO)N(C)C(=O)[C@H](CC(=O)O)NC(=O)[C@H](CO)NC(=O)[C@H](Cc2ccccc2)NC(=O)CSC[C@@H](C(=O)NCC(N)=O)NC(=O)[C@H](CC(N)=O)NC(=O)[C@H](CCCNC(=N)N)NC(=O)[C@H](C)NC(=O)[C@H](Cc2ccc(-c3ccccc3)cc2)NC(=O)[C@H](CC(N)=O)NC(=O)[C@@H]2CCCN2C1=O` [MMS95] ({CH2CO}-FSD[NMeS]SSVPN[Bip]ARNCG-NH2; thioether N-14) as the compound, how does the IC50 [2] read?
A: > 10000 nM

Q: And the “binding to MDM2 in the TR-FRET assay” value [2]?
A: no binding

Q: And the “concentration-dependent enrichment of nuclear MDM2 (quantified fluorescence)” value ([3]; 0.4-10 µM)?
A: does not

Q: What about the “enrichment of MDM2 in the nuclei compared to the DMSO control” value ([3]; 37 °C, immunofluorescence) of the same compound?
A: did not result in increased nuclear staining

Q: Which IC50 [2] does the source give for `CC(C)[C@@H]1NC(=O)[C@H](CO)NC(=O)[C@H](CO)NC(=O)[C@H](CO)N(C)C(=O)[C@H](CC(=O)O)NC(=O)[C@H](CO)NC(=O)[C@H](Cc2ccccc2)NC(=O)CSC[C@@H](C(=O)NCC(N)=O)NC(=O)[C@H](CC(N)=O)NC(=O)[C@H](CCCNC(=N)N)NC(=O)[C@H](Cc2ccc(-c3ccccc3)cc2)NC(=O)[C@H](Cc2ccc(-c3ccccc3)cc2)NC(=O)[C@H](CC(N)=O)NC(=O)[C@@H]2CCCN2C1=O` [CMR19] ({CH2CO}-FSD[NMeS]SSVPN[Bip][Bip]RNCG-NH2; thioether N-14) here?
A: 0.18 nM

Q: And the Ki [2]?
A: 0.15 nM

Q: What about the “loss in affinity for MDM4 versus MDM2” value [4] of the same compound?
A: more than thousand fold loss in affinity

Q: And the “cytotoxic response on SJSA-1 cells” value [5]?
A: did not observe any cytotoxic response

Q: `COc1cc2c(cc1OC(C)C)[C@H](c1ccc(Cl)cc1)N(c1ccc(N(C)C[C@H]3CC[C@H](N4CCN(C)C(=O)C4)CC3)cc1)C(=O)C2` [CGM097] was tested. Which GI50 [6] did it give?
A: ~1000 nM
